{"source": "paper PMC10286293", "about": "(ACS Omega, 2023)", "key": {"Hygroscopicity test": {"assay": "Hygroscopicity test", "format": "physicochemical", "details": "for percentage weight gain on the first day: 298 K, relative humidity 90 ± 5%; for hygroscopicity class (Chinese Pharmacopoeia): by weight gain"}, "S. pneumoniae": {"tested_on": "S. pneumoniae", "assay": "Antibacterial activity", "format": "cell-based, Streptococcus pneumoniae", "details": "Figure 9, trimethoprim vs compound 1 vs 5-fluorouracil", "method_in_brief": "(§1)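 Two-fold broth microdilution at ten concentrations (32, 16, 8, 4, 2, 1, 0.5, 0.25, 0.125, 0.0625 μg/mL) of test compound with bacterial suspension in medium. Medium-only and bacteria-plus-medium controls were included. Plates were incubated at 310 K for 24 h, and OD600 gave the MIC.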"}, "S. aureus": {"tested_on": "S. aureus", "assay": "Antibacterial activity", "format": "cell-based, Staphylococcus aureus", "details": "Figure 9, trimethoprim vs compound 1 vs 5-fluorouracil", "method_in_brief": "as §1"}, "S. dysenteriae": {"tested_on": "S. dysenteriae", "assay": "Antibacterial activity", "format": "cell-based, Shigella dysenteriae", "details": "Figure 9, trimethoprim vs compound 1 vs 5-fluorouracil", "method_in_brief": "as §1"}, "P. aeruginosa": {"tested_on": "P. aeruginosa", "assay": "Antibacterial activity", "format": "cell-based, Pseudomonas aeruginosa", "details": "Figure 9, trimethoprim vs compound 1 vs 5-fluorouracil", "method_in_brief": "as §1"}, "[1]": {"tested_on": "human colon cancer cells (SW480)", "assay": "In vitro anticancer activity, MTT assay", "format": "cell-based", "details": "SW480 (human rectal cancer cells), MTT, 24, 48, 72 h, dose-dependent", "method_in_brief": "(§2)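 Cells were grown in DMEM with 10% FBS, 1% penicillin and 1% streptomycin at 37 °C, 5% CO2, and used in log phase (85–95% confluent). They were seeded at 3 × 10^5 cells/mL, grown 24 h, then exposed to a range of test compound concentrations for 24, 48 or 72 h, with a positive control. MTT (5 mg/mL stock) was added for 4 h at 37 °C. Formazan was dissolved in DMSO and read at 490 nm after 10 min shaking, with blank-well correction.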"}, "[2]": {"tested_on": "lung cancer cells (H1299)", "assay": "In vitro anticancer activity, MTT assay", "format": "cell-based, human", "details": "MTT, 24, 48, 72 h, dose-dependent", "method_in_brief": "as §2"}, "[3]": {"tested_on": "breast cancer cells (MDA-MB-231)", "assay": "In vitro anticancer activity, MTT assay", "format": "cell-based, human", "details": "MDA-MB-231 breast cancer cells, MTT, 24, 48, 72 h, dose-dependent", "method_in_brief": "as §2"}, "mice": {"tested_on": "mice", "details": "cited from earlier work"}, "[4]": {"assay": "Intrinsic dissolution rate in pure water", "format": "physicochemical", "details": "310 K, 100 rpm"}}}
{"smiles": "O=c1[nH]cc(F)c(=O)[nH]1", "note": "[5-fluorouracil]", "values": [{"measurement": "percentage weight gain on the first day", "setting": "Hygroscopicity test", "value": 0.19, "unit": "%"}, {"measurement": "hygroscopicity class (Chinese Pharmacopoeia)", "setting": "Hygroscopicity test", "value": "slightly hygroscopic (slightly hygroscopic ≥ 0.2%)"}, {"measurement": "antibacterial activity, comparison in words", "setting": "S. pneumoniae", "value": "the greatest"}, {"measurement": "antibacterial activity, comparison in words", "setting": "S. aureus", "value": "the greatest"}, {"measurement": "antibacterial activity, comparison in words", "setting": "S. dysenteriae", "value": "the greatest"}, {"measurement": "antibacterial activity, comparison in words", "setting": "P. aeruginosa", "value": "the greatest"}, {"measurement": "inhibition effect on cancer cells", "setting": "[1]", "value": "significant inhibition effect"}, {"measurement": "inhibition effect on cancer cells", "setting": "[2]", "value": "significant inhibition effect"}, {"measurement": "inhibition effect on cancer cells", "setting": "[3]", "value": "significant inhibition effect"}, {"measurement": "oral LD50", "setting": "mice", "value": 220, "unit": "mg/kg"}]}
{"smiles": "COc1cc(Cc2cnc(N)nc2N)cc(OC)c1OC", "note": "[trimethoprim]", "values": [{"measurement": "percentage weight gain on the first day", "setting": "Hygroscopicity test", "value": 0.20, "unit": "%"}, {"measurement": "hygroscopicity class (Chinese Pharmacopoeia)", "setting": "Hygroscopicity test", "value": "slightly hygroscopic (slightly hygroscopic ≥ 0.2%)"}, {"measurement": "IDR (intrinsic dissolution rate)", "setting": "[4]", "value": 0.039, "unit": "mg cm^–2 min^–1"}, {"measurement": "antibacterial activity, comparison in words", "setting": "S. aureus", "value": "greater than that of compound 1"}, {"measurement": "oral LD50", "setting": "mice", "value": "> 5300", "unit": "mg/kg"}]}
